Most compounds without a hit are left out; they make up all but 2.8% or so of the library.
EP2 antag = blocks the human prostaglandin E2 receptor EP2. P43116. C6 glioma cells expressing human EP2, cAMP TR-FRET; cells stimulated with saturating PGE2. inhibition, % at 25 µM. 0.52% of 260,000 active. AID 1422;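 active = percent inhibition above 40 after rounding to a whole number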;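 also: rat C6 glioma host cells with rolipram phosphodiesterase inhibitor present; the protocol text gives 20 µM as final concentration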
NPY-Y1 antag = NPY-Y1 (human) receptor antagonism. P25929. HEK293-CNG Y1 cells, membrane potential fluorescence; NPY at EC95, then isoproterenol. inhibition, % at 3.6 µM. 1% of 200,000 active;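 active = inhibition above the campaign mean inhibition of all tested compounds plus 3 SD, cut at about 20% in these data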
Target sequence (P25929 whole entry, looked up): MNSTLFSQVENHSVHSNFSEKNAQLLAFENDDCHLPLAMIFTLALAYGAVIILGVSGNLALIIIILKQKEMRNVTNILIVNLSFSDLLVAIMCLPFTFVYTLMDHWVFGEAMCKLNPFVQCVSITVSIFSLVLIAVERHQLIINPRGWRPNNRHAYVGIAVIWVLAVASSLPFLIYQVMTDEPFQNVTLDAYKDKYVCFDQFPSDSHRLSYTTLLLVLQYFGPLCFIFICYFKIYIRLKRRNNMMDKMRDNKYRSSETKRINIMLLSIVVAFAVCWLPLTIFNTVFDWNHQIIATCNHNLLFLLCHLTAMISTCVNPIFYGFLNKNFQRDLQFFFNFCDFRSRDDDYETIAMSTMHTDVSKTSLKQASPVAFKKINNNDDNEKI
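material = HEK293 cells with Y1 receptor plus CNG channel | also added = NPY 25 nM then isoproterenol 1 µM plus Ro 20-1724 25 µM | schedule = dye 3 h, compound 60 min room temperature, stimulation 45 min | measured by = membrane potential fluorescence | benchmarks = high control isoproterenol alone, low control NPY with isoproterenol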
EP2 modulator = modulates human prostaglandin E2 receptor EP2 signaling; AID 940; induction, % at 25 µM; EP2-expressing cells, cAMP HTRF FRET, PGE2 co-stimulation; 0.83% of 260,000 active; P43116;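 active = compounds whose cAMP rise, as percent of the full-agonist control response, exceeds 60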;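 also: rat C6 glioma line stably carrying human EP2 under a CMV promoter; the protocol text gives 20 µM as final concentration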
NPY2 pot ag = potentiators or agonists of human neuropeptide Y receptor Y2 | cells expressing NPY-Y2, potentiator/agonist read-out | activation, % at 3.6 µM | 0.45% of 220,000 active; in the data active = activation above about 27%;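 also: cells stimulated with NPY near EC25 plus isoproterenol at EC100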
NPY-Y2 antag = blocks the human neuropeptide Y Y2 receptor. NPY-Y2 expressing cells, antagonist mode. inhibition, % at 2.7 µM. 0.99% of 140,000 active. AID 793; in the data active = inhibition above about 17%
NPY-Y1 PAM-ag = potentiators or agonists of human neuropeptide Y receptor Y1 | P25929 | NPY-Y1 expressing cells, potentiator/agonist activation | activation, % at 3.6 µM | 0.37% of 220,000 active; in the data active = activation above about 33%, passing the limit was not always enough;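 also: cells stimulated with NPY at EC10 then isoproterenol at EC100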
NPY-Y2 pot conf = human NPY-Y2 potentiation or agonism, confirmation; shares compounds with NPY2 pot ag; cell-based NPY-Y2 potentiator/agonist assay; activation, % at 3.6 µM; 20% of 450 active; AID 1539; in the data active = activation above about 33%
NPY-Y1 potentiator = counter-screen for NPY-Y2 potentiators or agonists: NPY-Y1 potentiators or agonists | shares compounds with NPY2 pot ag | Y1 HEK293-CNG cells, membrane potential fluorescence | activation, % at 3.6 µM | 20% of 450 active | AID 1651; in the data active = activation above about 45%;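 also: cells stimulated with submaximal NPY then isoproterenol with phosphodiesterase inhibitor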
NPY-Y1 agonist 2 = activates human NPY-Y1, counter-screen for NPY-Y2 potentiators; shares compounds with NPY2 pot ag; HEK293 Y1-CNGC, membrane potential fluorescence, agonism; activation, % at 3.6 µM; 37% of 450 active;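 active = activation above the mean of DMSO-only control wells plus 3 SD, cut at about 18% in these data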;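 also: cells stimulated with 1 µM isoproterenol plus the PDE inhibitor Ro 20-1724; Y1 agonists lower the membrane potential dye signal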
CNGC inhibitor = cyclic nucleotide gated channel inhibition as counter-screen; HEK293-CNG parental, isoproterenol cAMP, membrane potential fluorescence; 32% of 450 active; shares compounds with NPY2 pot ag; AID 1703; inhibition, % at 3.6 µM;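 active = inhibition above the control-well mean plus 3 SD of those wells, cut at about 22% in these data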
NPY-Y2 ag 2 = NPY-Y2 agonism, counter-screen for Y2 potentiators; 56% of 450 active; HEK293 Y2/CNGC cells, membrane potential fluorescence, agonist mode; shares compounds with NPY2 pot ag; activation, % at 3.6 µM;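 active = activation above the mean of solvent-only control wells plus 3 SD, cut at about 10% in these data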;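 also: cells stimulated by isoproterenol with no NPY added so direct agonism is tested; agonism lowers probe fluorescence through less cAMP and CNG channel opening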
Each line names hits and unclear results; the compound was inactive in the other large screens (follow-up assays come after a bar, where shown).

O=C(Nc1ccccc1)OC1CCC2CC1CCC2OC(=O)Nc1ccccc1 (centres undefined)	NPY2 pot ag 31 | NPY-Y2 pot conf 51 | NPY-Y1 potentiator 72 | NPY-Y1 agonist 2 55 | CNGC inhibitor 38 | NPY-Y2 ag 2 67
NS(=O)(=O)c1ccc(N/N=C2/CCCCC2C2CCCCC2)c([N+](=O)[O-])c1 (centres undefined)	NPY2 pot ag 39 | NPY-Y2 pot conf 57 | NPY-Y1 potentiator 61 | NPY-Y1 agonist 2 60 | CNGC inhibitor 41 | NPY-Y2 ag 2 67
O=C(NCCCn1ccnc1)Nc1ccc(Cl)cc1	NPY2 pot ag 103 | NPY-Y2 pot conf inactive | NPY-Y1 potentiator inactive | NPY-Y1 agonist 2 inactive | CNGC inhibitor inactive | NPY-Y2 ag 2 11
COc1cc(OC)c(NC(=O)CCNS(=O)(=O)c2cc(Br)cnc2N)cc1Cl	NPY2 pot ag 48 | NPY-Y2 pot conf inactive | NPY-Y1 potentiator inactive | NPY-Y1 agonist 2 inactive | CNGC inhibitor inactive | NPY-Y2 ag 2 inactive
N#CCSc1nnc(COc2cccc3ccccc23)n1-c1ccccc1	none
CC(C)CC(NC(=O)c1ccc(Cl)cc1)C(=O)OCc1cc([N+](=O)[O-])cc2c1OCOC2 (centres undefined)	NPY2 pot ag 28 | NPY-Y2 pot conf inactive | NPY-Y1 potentiator inactive | NPY-Y1 agonist 2 inactive | CNGC inhibitor inactive | NPY-Y2 ag 2 18
Cc1nc2ccc(S(=O)(=O)NC(C(=O)Nc3nc4ccc(Cl)cc4s3)C(C)C)cc2s1 (centres undefined)	NPY2 pot ag 30 | NPY-Y2 pot conf inactive | NPY-Y1 potentiator inactive | NPY-Y1 agonist 2 inactive | CNGC inhibitor inactive | NPY-Y2 ag 2 inactive
COc1ccccc1NS(=O)(=O)c1cccc(NC(=O)Nc2ccc(Cl)cc2)c1	NPY2 pot ag 31 (no result: NPY-Y2 antag) | NPY-Y2 pot conf inactive | NPY-Y1 potentiator inactive | NPY-Y1 agonist 2 30 | CNGC inhibitor 32 | NPY-Y2 ag 2 31
Cc1cc(C)c(NC(=O)CSc2nc(C3CC3)nc3sc(C)c(C)c23)c(C)c1	none (no result: NPY-Y1 antag, NPY2 pot ag, NPY-Y2 antag, NPY-Y1 PAM-ag)
O=C(Cc1ccc(Cl)cc1)Nc1cccc(S(=O)(=O)Nc2ccccc2F)c1	NPY2 pot ag 38 | NPY-Y2 pot conf inactive | NPY-Y1 potentiator inactive | NPY-Y1 agonist 2 inactive | CNGC inhibitor inactive | NPY-Y2 ag 2 20
Cc1ccc(OCCNC(=O)/C=C/c2ccccc2)cc1C	none
COc1ccc(CCNC(=O)c2c(O)c3cc(OC)c(OC)cc3[nH]c2=O)cc1	none (no result: NPY-Y1 antag, NPY2 pot ag, NPY-Y2 antag, NPY-Y1 PAM-ag)
CC1(C)C(=O)OC(/C=C\c2ccccc2)C(C)(C)C1=O (centres undefined)	NPY2 pot ag 33 (no result: NPY-Y2 antag) | NPY-Y2 pot conf inactive | NPY-Y1 potentiator inactive | NPY-Y1 agonist 2 inactive | CNGC inhibitor inactive | NPY-Y2 ag 2 inactive
Cc1ccc([N+](=O)[O-])cc1N(CC(=O)Nc1ccc(S(=O)(=O)Nc2cccc(C(F)(F)F)c2)cc1)S(C)(=O)=O	NPY2 pot ag 45 | NPY-Y2 pot conf 43 | NPY-Y1 potentiator 64 | NPY-Y1 agonist 2 58 | CNGC inhibitor 51 | NPY-Y2 ag 2 53
Cc1ccc(SCCNC(=O)/C=C/c2ccc([N+](=O)[O-])cc2)cc1	none
Cc1cccc2cc(CN(C(=O)C3CC3)C3CCCC3)c3nnnn3c12	none (no result: NPY-Y1 antag, NPY2 pot ag, NPY-Y2 antag, NPY-Y1 PAM-ag)
CCn1c(SC(C)C(=O)Nc2c(C)cccc2C)nc2ccccc2c1=O (centres undefined)	none (no result: NPY-Y1 antag, NPY2 pot ag, NPY-Y2 antag, NPY-Y1 PAM-ag)
Nc1c(C(=O)NC2CCCCC2)nsc1C(=O)N(CC(=O)NC1CCCC1)c1cccc(F)c1	none (no result: NPY-Y1 antag, NPY2 pot ag, NPY-Y2 antag, NPY-Y1 PAM-ag)
